The results in this text go back to ChEMBL document CHEMBL2390871, “Exploring the anticancer potential of pyrazolo[1,2-a]benzo[1,2,3,4]tetrazin-3-one derivatives: the effect on apoptosis induction, cell cycle and proliferation” (Eur J Med Chem, 2013).

Assay [1] deals with MCF7. Nature of the assay: Cytotoxicity against human MCF7 cells after overnight incubation by MTT assay. The assay is classed as functional, cell-based. The essentials:
(§1)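 MTT (5 mg/ml) was added for 3 h at 37 °C, formazan dissolved in DMSO, and absorbance read at 540 nm. Viability is relative to untreated cells (100%), fitted to a four-parameter Hill equation. IC50 is 50% formazan formation versus drug-free control. Triplicates, at least three independent experiments.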
Background: Formazan colour is commonly taken as a measure of viable cells.

The test system of assay [2] is HeLa. Description: Cytotoxicity against human HeLa cells after overnight incubation by MTT assay. Format: functional, cell-based. The gist of the method:
as §1

Assay [3] relates to HeLa. Nature of the assay: Induction of mitochondrial membrane depolarization in human HeLa cells after overnight incubation by FACS analysis. Format: functional, cell-based. The essentials:
(§2)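 HeLa cells (175,000/well) were incubated overnight with serial drug concentrations. They were washed with PBS, incubated 30 min at 37 °C in Krebs Ringer buffered saline, detached, and collected in buffer with 1% FCS. At least 2 × 10⁴ cells were analysed by flow cytometry, with the TMRM signal read on FL2. Depolarization was gated on cells treated overnight with staurosporine as positive control, and the untreated-cell signal was subtracted. Triplicates, replicated twice.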
For orientation: Flow cytometry measures light scatter and fluorescence of single cells or particles in a stream.

Assay [4] deals with NCI-H292. Description: Cytotoxicity against human NCI-H292 cells after overnight incubation by MTT assay. The assay is classed as functional, cell-based. The essentials: as §1
The nature of assay [5]: Cytotoxicity against human LAN5 cells after overnight incubation by MTT assay. The assay is classed as functional, cell-based. The note with it: LA-N-5. The gist of the method: as §1
The nature of assay [6]: Cytotoxicity against human 16HBE cells after overnight incubation by MTT assay. Format: functional, cell-based. The settings on record: 16HBE14o-. The gist of the method: as §1
For assay [7], the system named is Caco-2. Description: Cytotoxicity against human Caco2 cells after overnight incubation by MTT assay. Format: functional, cell-based. The essentials:
as §1

Assay [8] relates to HeLa. Nature of the assay: Induction of mitochondrial membrane depolarization in human HeLa cells at 3 to 8 uM after overnight incubation by FACS analysis. Format: functional, cell-based. The essentials: as §2
Assay [9] relates to SK-MEL-2. Description: Cytotoxicity against human SK-MEL-2 cells assessed as growth at 10 uM after 48 hrs by sulforhodamine B assay. The assay is classed as functional. The settings on record: SK-MEL-2, 48 h, read-out: Activity. The essentials:
(§3)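 NCI-60 one-dose screen at 10 µM. Cells in RPMI 1640 with 5% FBS and 2 mM L-glutamine were plated at 5000–40,000/well and preincubated 24 h. Drug was then applied for 48 h at 37 °C, 5% CO₂. Adherent cells were fixed with cold TCA (10% final) and stained with SRB. Growth % is relative to the no-drug control and the time-zero cell number; negative values indicate lethality.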
(The SRB assay estimates cell density from bound dye.)

Assay [10] deals with UO-31. Description: Cytotoxicity against human UO31 cells assessed as growth at 10 uM after 48 hrs by sulforhodamine B assay. The note with it: UO-31, 48 h, read-out: Activity. Format: functional. The essentials:
as §3

Assay [11] deals with SW-620. Description: Cytotoxicity against human SW620 cells assessed as growth at 10 uM after 48 hrs by sulforhodamine B assay. The assay is classed as functional. The settings on record: SW-620, 48 h, read-out: Activity. The gist of the method:
as §3

Assay [12] deals with PC-3. Description: Cytotoxicity against human PC3 cells assessed as growth at 10 uM after 48 hrs by sulforhodamine B assay. The assay is classed as functional. The settings on record: PC-3, 48 h, read-out: Activity. The gist of the method:
as §3

The test system of assay [13] is HeLa. Description: Cell cycle arrest in human HeLa cells assessed as accumulation at sub-G0/G1 phase at 50 uM after 72 hrs by propidium iodide staining-based FACS analysis. The assay is classed as functional. The essentials:
(§4)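 HeLa cells (1 × 10⁶) exposed 72 h to 5, 10, 25 or 50 µM of each compound. Cells were washed, trypsinized, fixed in chilled 70% ethanol on ice for more than 2 h, and stained with propidium iodide for 15 min at 37 °C in the dark. Cell-cycle phase distribution was read by flow cytometry against untreated control cells.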

For assay [14], the system named is HeLa. Nature of the assay: Induction of mitochondrial membrane depolarization in human HeLa cells at 3 to 4 uM after overnight incubation by FACS analysis. The assay is classed as functional, cell-based. The essentials:
as §2

The test system of assay [15] is COLO 205. Nature of the assay: Cytotoxicity against human COLO205 cells assessed as growth at 10 uM after 48 hrs by sulforhodamine B assay. Format: functional. The note with it: COLO 205, 48 h, read-out: Activity. The gist of the method: as §3
Assay [16] concerns HOP-92. Nature of the assay: Cytotoxicity against human HOP92 cells assessed as growth at 10 uM after 48 hrs by sulforhodamine B assay. The assay is classed as functional. The settings on record: HOP-92, 48 h, read-out: Activity. The essentials:
as §3

Assay [17] relates to HeLa. Nature of the assay: Cell cycle arrest in human HeLa cells assessed as accumulation at S phase at 50 uM after 72 hrs by propidium iodide staining-based FACS analysis. Format: functional. The gist of the method: as §4
Assay [18] relates to CCRF-CEM. Description: Cytotoxicity against human CCRF-CEM cells assessed as growth at 10 uM after 48 hrs by sulforhodamine B assay. Format: functional. The note with it: read-out: Activity. The gist of the method:
as §3

Assay [19] has as its system IGROV-1. Description: Cytotoxicity against human IGROV1 cells assessed as growth at 10 uM after 48 hrs by sulforhodamine B assay. Format: functional. The settings on record: IGROV-1, 48 h, read-out: Activity. The essentials: as §3
Assay [20] relates to NCI-H522. Nature of the assay: Cytotoxicity against human NCI-H522 cells assessed as growth at 10 uM after 48 hrs by sulforhodamine B assay. Format: functional. The settings on record: NCI-H522, 48 h, read-out: Activity. The essentials: as §3
Assay [21] deals with MOLT-4. Description: Cytotoxicity against human MOLT4 cells assessed as growth at 10 uM after 48 hrs by sulforhodamine B assay. The assay is classed as functional. The note with it: MOLT-4, 48 h, read-out: Activity. The essentials: as §3
Assay [22] has as its system T47D. Description: Cytotoxicity against human T47D cells assessed as growth at 10 uM after 48 hrs by sulforhodamine B assay. The assay is classed as functional. The settings on record: read-out: Activity. The essentials: as §3
Assay [23] has as its system SNB-75. Nature of the assay: Cytotoxicity against human SNB75 cells assessed as growth at 10 uM after 48 hrs by sulforhodamine B assay. The assay is classed as functional. The settings on record: SNB-75, 48 h, read-out: Activity. The gist of the method: as §3
In assay [24] the test system is HeLa. Nature of the assay: Induction of mitochondrial membrane depolarization in human HeLa cells at < 10 uM after overnight incubation by FACS analysis. The assay is classed as functional, cell-based. The essentials: as §2
In assay [25] the test system is HeLa. Description: Cell cycle arrest in human HeLa cells assessed as accumulation at sub-G0/G1 phase at 5 to 50 uM after 72 hrs by propidium iodide staining-based FACS analysis. The assay is classed as functional. The gist of the method: as §4
In assay [26] the test system is HeLa. Nature of the assay: Induction of mitochondrial membrane depolarization in human HeLa cells at 1 uM after overnight incubation by FACS analysis. Format: functional, cell-based. The essentials:
as §2

Assay [27] deals with HeLa. Nature of the assay: Cell cycle arrest in human HeLa cells assessed as accumulation at G1 phase at 5 to 50 uM after 72 hrs by propidium iodide staining-based FACS analysis. The assay is classed as functional. The essentials:
as §4

pEC50, pIC50: −log10 of the molar value. Calls of active or inactive are those of the source. The rule behind the calls is not given here. Bounds are passed on as bounds.

One may read the pIC50 as the negative decadic logarithm of the IC50, by convention in mol/L. Usually pEC50 stands for the negative decadic logarithm of the EC50, by convention in mol/L. Read a low pEC50 as a large EC50.

For the compound `Cc1cc(=O)n2nnc3cc(Cl)ccc3n12`, the pIC50 was 4.69 in [1]; 4.83 in assay [2]; 4.63 in [4]; 4.50 in assay [5]; 4.75 in [6]; 4.62 in assay [7]. In [3], this compound had a pEC50 of 5.30.
Turning to `Cc1ccc2c(c1)nnn1c(=O)cc(C)n21`, the pIC50 was 4.37 in [1]; 4.81 in assay [2]; 4.60 in assay [4]; 4.03 in assay [5]; 4.44 in assay [6]; 4.30 in [7]. Also, the outcome in [8] was Active.
In the case of `Cc1cc2nnn3c(=O)cc(C)n3c2cc1C`, the pIC50 is 4.33 in assay [1]; 4.88 in assay [2]; 4.63 in assay [4]; 4.02 in assay [5]; 4.41 in [6]; 4.33 in assay [7]. The growth at 10 µM in [9] is 96%; in assay [10], 84%; in [11], 94%; in assay [12], 100%; in [15], 66%; in assay [16] it was 93%. In addition, the growth at 10 µM in assay [18] worked out at 19%; in assay [19], 91%; in assay [20] it was 97%; in [21], 82%; in [22], 97%; in assay [23] it was 89%. In addition, the Activity in assay [13] was found to be 18%; in assay [17], 10%. Besides, the result in assay [14] was Active.
Regarding `Cc1cc(=O)n2nnc3cc(Cl)c(Cl)cc3n12`, the pIC50 in [1] was 4.86; in assay [2], 4.83; in assay [4], 4.55; in [5], 4.59; in assay [6] it was 4.87; in assay [7], 4.59. Also, the growth at 10 µM is 102% in [9]; 81% in assay [10]; 23% in [11]; 94% in assay [12]; -64% in [15]; 101% in assay [16]. The growth at 10 µM in [18] is 23%; in [20], 54%; in [21], 59%; in assay [22], 76%; in assay [23], 96%. Besides, the Activity in [13] amounted to 25.4%; in assay [17], 19.4%. The same compound gave a pEC50 in assay [3] of 5.52.
On to `Cc1cc(=O)n2nnc3cc(C#N)ccc3n12`, for which the pIC50 in [1] was 4.44; in assay [2], 4.57; in assay [4], 4.36; in assay [5] it was 4.55; in [6], 4.33; in assay [7], 4.43. Besides, the growth at 10 µM stood at 99% in assay [9]; 105% in assay [10]; 110% in [11]; 101% in assay [12]; 104% in assay [15]; 103% in [16]. For the same compound, the growth at 10 µM in [18] came out at 100%; in assay [20], 97%; in assay [21], 95%; in assay [22], 91%; in assay [23] it was 96%. The result in [24] was Active.
In the case of `Cc1cc(=O)n2nnc3ccc(Cl)cc3n12`, the pIC50 was 4.53 in assay [1]; 4.80 in assay [2]; 4.60 in assay [4]; 4.31 in [5]; 4.56 in assay [6]; 4.46 in assay [7].
Take `Cc1cc(=O)n2nnc3cc(C(F)(F)F)ccc3n12`: the pIC50 in assay [1] was less than 4.00; in assay [2], less than 4.00; in assay [4] it was less than 4.00; in [5], 4.82; in assay [6], 4.51; in [7], less than 4.00. Further, the growth at 10 µM in [9] is 99%; in assay [10], 84%; in assay [11] it was 118%; in [12] it was 101%; in assay [15] it was 108%; in assay [16], 94%. Also, the growth at 10 µM in assay [18] was 103%; in assay [20], 97%; in assay [21], 91%; in [22], 115%; in assay [23] it was 116%. The Activity in assay [25] is 7.2%; in [27], -12%. In assay [26], the result was Active.
